Results reported in ChEMBL document CHEMBL4014288, “Targeted Antibiotic Delivery: Selective Siderophore Conjugation with Daptomycin Confers Potent Activity against Multidrug Resistant Acinetobacter baumannii Both in Vitro and in Vivo” (J Med Chem, 2017).
In brackets after ≈: the same amount, converted by molar mass. Activity calls are given as the source filed them. No cut-off for these calls is given here.

What was measured:
Mus musculus = test: Toxicity in ICR mouse at 250 mg/kg, iv after 21 to 22 days; assay type: organism-based; conditions: in vivo
Acinetobacter baumannii [1] = test: Antibacterial activity against Acinetobacter baumannii ATCC 17961 after 18 hrs by broth microdilution method; assay type: functional; conditions: ATCC 17961, 18 h
Acinetobacter baumannii [2] = test: Antibacterial activity against Acinetobacter baumannii ARC 3486 after 18 hrs by broth microdilution method; assay type: functional; conditions: ARC 3486, 18 h
Pseudomonas aeruginosa = test: Antibacterial activity against Pseudomonas aeruginosa PAO1 after 18 hrs by broth microdilution method; assay type: functional; conditions: PAO1, 18 h
Burkholderia multivorans = test: Antibacterial activity against Burkholderia multivorans AU0100 after 18 hrs by broth microdilution method; assay type: functional; conditions: AU0100, 18 h
Staphylococcus aureus [3] = test: Antibacterial activity against Staphylococcus aureus SG511 after 18 hrs by broth microdilution method; assay type: functional; conditions: SG511, 18 h
Staphylococcus aureus [4] = test: Antibacterial activity against Staphylococcus aureus ATCC 11632 after 18 hrs by broth microdilution method; assay type: functional; conditions: ATCC 11632, 18 h
Escherichia coli = test: Antibacterial activity against Escherichia coli DCO after 18 hrs by broth microdilution method; assay type: functional
Acinetobacter baumannii [5] = test: Antibacterial activity against Acinetobacter baumannii ATCC BAA 1710 after 18 hrs by broth microdilution method; assay type: functional; conditions: ATCC BAA 1710, 18 h
Acinetobacter baumannii [6] = test: Antibacterial activity against Acinetobacter baumannii ATCC BAA 1793 after 18 hrs by broth microdilution method; assay type: functional; conditions: ATCC BAA 1793, 18 h
Acinetobacter baumannii [7] = test: Antibacterial activity against Acinetobacter baumannii ATCC BAA 1800 after 18 hrs by broth microdilution method; assay type: functional; conditions: ATCC BAA 1800, 18 h
Acinetobacter baumannii [8] = test: Antibacterial activity against Acinetobacter baumannii ARC 3484 after 18 hrs by broth microdilution method; assay type: functional; conditions: ARC 3484, 18 h
Acinetobacter baumannii [9] = test: Antibacterial activity against Acinetobacter baumannii ARC 5079 after 18 hrs by broth microdilution method; assay type: functional; conditions: ARC 5079, 18 h
Acinetobacter baumannii [10] = test: Antibacterial activity against Acinetobacter baumannii ARC 5081 after 18 hrs by broth microdilution method; assay type: functional; conditions: ARC 5081, 18 h
Acinetobacter baumannii [11] = test: Antibacterial activity against Acinetobacter baumannii ATCC 19606 after 18 hrs by broth microdilution method; assay type: functional; conditions: ATCC 19606, 18 h
Acinetobacter baumannii [12] = test: Antibacterial activity against Acinetobacter baumannii ATCC BAA 1797 after 18 hrs by broth microdilution method; assay type: functional; conditions: ATCC BAA 1797, 18 h
Acinetobacter baumannii [13] = test: Antibacterial activity against Acinetobacter baumannii ATCC 17961 infected in ICR mouse assessed as mouse survival rate at 25 mg/kg, iv administered at 30 mins and 24.5 hrs post infection measured 7 days post infection relative to vehicle-treated control; assay type: functional; conditions: ATCC 17961, iv
Summary of the method: (§1)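 Sepsis model in 6- to 8-week-old female ICR mice infected intraperitoneally with A. baumannii ATCC 17961. Treatment given intravenously at 30 min and again at 24.5 h after infection, at 25, 10 or 5 mg/kg. Saline vehicle group as control. Five mice per dose group and six in the vehicle group. Read-out was survival.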

Acinetobacter baumannii [14] = test: Antibacterial activity against Acinetobacter baumannii ATCC 17961 infected in ICR mouse assessed as mouse survival rate at 10 mg/kg, iv administered at 30 mins and 24.5 hrs post infection measured 7 days post infection relative to vehicle-treated control; assay type: functional; conditions: ATCC 17961, iv; summary of the method: as §1
Acinetobacter baumannii [15] = test: Antibacterial activity against Acinetobacter baumannii ATCC 17961 infected in ICR mouse assessed as mouse survival rate at 5 mg/kg, iv administered at 30 mins and 24.5 hrs post infection measured 7 days post infection relative to vehicle-treated control; assay type: functional; conditions: ATCC 17961, iv; summary of the method: as §1
[16] = Binding affinity to ferric ion
[17] = Binding affinity to ferric ion at 5 mg after 18 hrs by LC-MS analysis
Summary of the method: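 Ferric complex made by adding Fe(acac)3 (1.1 mg) in MeOH (1 mL) to conjugate (5.0 mg) in MeOH (1 mL). Analysed by LC on a C18 column (2.2 μm particles) at 40 °C, with a water/acetonitrile mobile phase. UV-vis diode-array detection over 190−400 nm, plus MS.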

Acinetobacter baumannii [18] = test: Antibacterial activity against Acinetobacter baumannii ATCC 17961 infected in ICR mouse assessed as mouse survival rate at 50 mg/kg, iv administered at 30 mins and 24.5 hrs post infection measured 7 days post infection; assay type: functional, organism-based
Summary of the method: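 Female ICR mice, 6 to 8 weeks old, infected intraperitoneally with A. baumannii ATCC 17961 (sepsis model). Treatments were given intravenously at 30 min and 24.5 h after infection, with saline as vehicle. Survival was scored as the fraction of mice alive per group (3 to 6 mice per group).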

SMILES | MIC (Acinetobacter baumannii [1]) [µM] | MIC (Acinetobacter baumannii [2]) [µM] | MIC (Pseudomonas aeruginosa) [µM] | MIC (Burkholderia multivorans) [µM] | MIC (Staphylococcus aureus [3]) [µM] | MIC (Staphylococcus aureus [4]) [µM] | MIC (Escherichia coli) [µM] | MIC (Acinetobacter baumannii [5]) [µM] | MIC (Acinetobacter baumannii [6]) [µM] | MIC (Acinetobacter baumannii [7]) [µM] | MIC (Acinetobacter baumannii [8]) [µM] | MIC (Acinetobacter baumannii [9]) [µM] | MIC (Acinetobacter baumannii [10]) [µM] | MIC (Acinetobacter baumannii [11]) [µM] | MIC (Acinetobacter baumannii [12]) [µM] | also measured
CCCCCCCCCC(=O)N[C@@H](Cc1c[nH]c2ccccc12)C(=O)N[C@H](CC(N)=O)C(=O)N[C@@H](CC(=O)O)C(=O)N[C@@H]1C(=O)NCC(=O)N[C@@H](CCCNC(=O)CCCC(=O)N(O)CCCCCNC(=O)CCC(=O)N(CCCCNC(=O)c2cccc(O)c2O)CCCNC(=O)c2cccc(O)c2O)C(=O)N[C@@H](CC(=O)O)C(=O)N[C@H](C)C(=O)N[C@@H](CC(=O)O)C(=O)NCC(=O)N[C@H](CO)C(=O)N[C@@H]([C@@H](C)CC(=O)O)C(=O)N[C@@H](CC(=O)c2ccccc2N)C(=O)O[C@@H]1C [listing 1 of 2 here] | – | – | – | – | – | – | – | – | – | – | – | – | – | – | – | Activity (Mus musculus): Non-Toxic
CCCCCCCCCC(=O)N[C@@H](Cc1c[nH]c2ccccc12)C(=O)N[C@H](CC(N)=O)C(=O)N[C@@H](CC(=O)O)C(=O)N[C@@H]1C(=O)NCC(=O)N[C@@H](CCCNC(=O)CCCC(=O)N(O)CCCCCNC(=O)CCC(=O)N(CCCCNC(=O)c2cccc(O)c2O)CCCNC(=O)c2cccc(O)c2O)C(=O)N[C@@H](CC(=O)O)C(=O)N[C@H](C)C(=O)N[C@@H](CC(=O)O)C(=O)NCC(=O)N[C@H](CO)C(=O)N[C@@H]([C@@H](C)CC(=O)O)C(=O)N[C@@H](CC(=O)c2ccccc2N)C(=O)O[C@@H]1C [listing 2 of 2 here] | 0.4 (≈ 0.934 µg/mL) | 0.4 (≈ 0.934 µg/mL) | > 100 | > 100 | 6 (≈ 14 µg/mL) | 12.5 (≈ 29.2 µg/mL) | > 100 | 0.8 (≈ 1.87 µg/mL) | 0.8 (≈ 1.87 µg/mL) | 0.8 (≈ 1.87 µg/mL) | 0.4 (≈ 0.934 µg/mL) | 0.8 (≈ 1.87 µg/mL) | 0.4 (≈ 0.934 µg/mL) | 0.8 (≈ 1.87 µg/mL) | 0.8 (≈ 1.87 µg/mL) | survival at 25 mg/kg (Acinetobacter baumannii [13]): 80%; survival at 10 mg/kg (Acinetobacter baumannii [14]): 80%; survival at 5 mg/kg (Acinetobacter baumannii [15]): 20%
CCCCCCCCCC(=O)N[C@@H](Cc1c[nH]c2ccccc12)C(=O)N[C@@H](CC(N)=O)C(=O)N[C@@H](CC(=O)O)C(=O)N[C@@H]1C(=O)NCC(=O)N[C@@H](CCCNC(=O)CCCC(=O)N(CCCCCNC(=O)CCC(=O)N(CCCCNC(=O)c2cccc(OCc3ccccc3)c2OCc2ccccc2)CCCNC(=O)c2cccc(OCc3ccccc3)c2OCc2ccccc2)OCc2ccccc2)C(=O)N[C@@H](CC(=O)O)C(=O)N[C@H](C)C(=O)N[C@@H](CC(=O)O)C(=O)NCC(=O)N[C@H](CO)C(=O)N[C@@H]([C@@H](C)CC(=O)O)C(=O)N[C@@H](CC(=O)c2ccccc2N)C(=O)O[C@@H]1C | > 50 | > 50 | – | – | – | – | – | > 50 | > 50 | > 50 | > 50 | > 50 | > 50 | > 50 | > 50 | Activity [16]: inactive
CCCCCCCCCC(=O)N[C@@H](Cc1c[nH]c2ccccc12)C(=O)N[C@@H](CC(N)=O)C(=O)N[C@@H](CC(=O)O)C(=O)N[C@@H]1C(=O)NCC(=O)N[C@@H](CCCNC(=O)CCCC(=O)N(O)CCCCCNC(=O)CCC(=O)N(CCCCNC(=O)c2cccc(O)c2O)CCCNC(=O)c2cccc(O)c2O)C(=O)N[C@@H](CC(=O)O)C(=O)N[C@H](C)C(=O)N[C@@H](CC(=O)O)C(=O)NCC(=O)N[C@H](CO)C(=O)N[C@@H]([C@@H](C)CC(=O)O)C(=O)N[C@@H](CC(=O)c2ccccc2N)C(=O)O[C@@H]1C | – | – | – | – | – | – | – | – | – | – | – | – | – | – | – | Activity [17]: Active
NCC[C@H](O)C(=O)N[C@@H]1C[C@H](N)[C@@H](O[C@H]2O[C@H](CN)[C@@H](O)[C@H](O)[C@H]2O)[C@H](O)[C@H]1O[C@H]1O[C@H](CO)[C@@H](O)[C@H](N)[C@H]1O [AMIKACIN] | 1.7 (≈ 0.996 µg/mL) | > 50 | – | – | – | – | – | > 50 | > 50 | > 50 | > 27 | > 50 | > 50 | 3.4 (≈ 1.99 µg/mL) | 27 (≈ 15.8 µg/mL) | –
O=C(O)c1cn(C2CC2)c2cc(N3CCNCC3)c(F)cc2c1=O [CIPROFLOXACIN] | 0.2 (≈ 0.0663 µg/mL) | > 25 | 0.5 (≈ 0.166 µg/mL) | > 25 | 0.5 (≈ 0.166 µg/mL) | 0.5 (≈ 0.166 µg/mL) | 0.5 (≈ 0.166 µg/mL) | > 25 | > 25 | > 25 | > 25 | > 25 | > 25 | 0.8 (≈ 0.265 µg/mL) | > 25 | –
CCCCCCCCCC(=O)N[C@@H](Cc1c[nH]c2ccccc12)C(=O)N[C@@H](CC(N)=O)C(=O)N[C@@H](CC(=O)O)C(=O)N[C@@H]1C(=O)NCC(=O)N[C@@H](CCCN)C(=O)N[C@@H](CC(=O)O)C(=O)N[C@H](C)C(=O)N[C@@H](CC(=O)O)C(=O)NCC(=O)N[C@H](CO)C(=O)N[C@@H]([C@H](C)CC(=O)O)C(=O)N[C@@H](CC(=O)c2ccccc2N)C(=O)O[C@@H]1C [DAPTOMYCIN] | > 100 | > 100 | > 100 | > 100 | 0.05 (≈ 0.081 µg/mL) | 0.4 (≈ 0.648 µg/mL) | > 100 | > 100 | > 100 | > 100 | > 100 | > 100 | > 100 | – | > 100 | Activity (Acinetobacter baumannii [18]): inactive
